From ChEMBL document CHEMBL4368920, “Discovery of 2,4-diamino-5-cyanopyrimidine derivatives as protein kinase C theta inhibitors with mitigated time-dependent drug-drug interactions” (Bioorg Med Chem, 2019) come the findings set out here.

One series deals with CYP3A4 (Homo sapiens, UniProt P08684). The series can be described thus: Time-dependent inhibition of CYP3A4 in human liver microsomes assessed as residual activity at 5 uM using midazolam as substrate preincubated for 30 mins followed by substrate addition and measured after 20 mins in presence of NADPH by LC-MS/MS analysis relative to control. It counts as ADME. Conditions: probe midazolam, read-out: Activity. The gist of the method:
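Human liver microsomes at 0.1 mg/mL in 100 mM potassium sodium phosphate (pH 7.4) with 1 mM NADPH and 0.1 mM EDTA, compound at 5 μM. Midazolam added either with no preincubation or after 30 min preincubation at 37 °C. Reaction run 20 min at 37 °C and stopped with acetonitrile. Residual activity is 30-min activity as a percentage of 0-min activity.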

Series [1] in a line: Aqueous solubility of the compound at pH 6.8 at 130 uM after 20 hrs by HPLC analysis. It counts as physicochemical. Conditions: aqueous solution. The gist of the method:
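DMSO stock diluted to 130 μM with pH 6.8 aqueous buffer. Incubated 20 h at 25 °C, precipitate removed by filtration, filtrate concentration measured by HPLC.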

Series [2] addresses T1, Protein kinase C theta type (Homo sapiens, UniProt Q04759). The series can be described thus: Inhibition of recombinant human full length PKCtheta using biotin-labelled STK substrate-1 as substrate after 60 mins by fluorescence assay.
Series [3] addresses T1, Protein kinase C theta type. The series can be described thus: Inhibition of PKCtheta in human Jurkat cells assessed as reduction in IL2 production after 14 hrs by luciferase reporter gene assay. It counts as cell-based. The gist of the method: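 Jurkat cells transiently transfected with a pGL3-IL2 promoter firefly luciferase plasmid. Stimulated with anti-CD3 plus anti-CD28 antibodies in the presence of compound for 14 h, then luciferase substrate added. IC50 from duplicates in one experiment.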
For orientation: Reporter assays use an easily measured gene product as a stand-in for the process of interest.

Series [4] can be described thus: Volume of distribution at steady state in Sprague-Dawley rat at 1 mg/kg, iv by LC-MS/MS analysis. It counts as ADME, organism-based. Conditions: in vivo, read-out: Vdss. The gist of the method:
(§1)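 Female SD rats, 1 mg/kg given as a single i.v. or oral dose in DMF/propylene glycol/1N HCl/saline (25/25/0.2/49.8). Blood sampled at multiple times up to 24 h. Unchanged compound in plasma measured by LC-MS/MS. Parameters derived by noncompartmental analysis. F taken as the AUC ratio of oral to i.v. dosing. Each value is the mean of three animals.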

A short description of series [5]: Elimination half life in Sprague-Dawley rat at 1 mg/kg, iv by LC-MS/MS analysis. Conditions: in vivo, read-out: beta t1/2 (converted). It counts as ADME, organism-based. The method, boiled down:
as §1

A short description of series [6]: AUC (0 to 24 hrs) in Sprague-Dawley rat at 1 mg/kg, iv by LC-MS/MS analysis. It counts as ADME, organism-based. The arrangement: time < 24 hr, dose 1 mg/kg, route intravenous. Conditions: in vivo. The gist of the method:
as §1

The next series concerns Rattus norvegicus. The series can be described thus: Immunosuppressive activity in Lewis rat transplanted with ACI rat cardiac tissue assessed as reduction in graft rejection by measuring mean survival days at 1 mg/kg, po administered for 14 consecutive days co-treated with tacrolimus (reference value: 7 days). It counts as functional. The gist of the method:
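ACI donor hearts into Lewis recipients, abdominal vascularized heterotopic transplant under aseptic conditions; pentobarbital 40 mg/kg i.p. anaesthesia. Agent in propylene glycol, given orally with tacrolimus (0.02 mg/kg) for 14 consecutive days starting on operation day. Graft survival recorded per animal and median survival time reported (n = 9).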

Series [7] in a line: Total clearance in Sprague-Dawley rat at 1 mg/kg, iv by LC-MS/MS analysis. It counts as ADME, organism-based. Particulars: in vivo. The gist of the method: as §1
Series [8] is described as follows: Oral bioavailability in Sprague-Dawley rat at 1 mg/kg by LC-MS/MS analysis. It counts as ADME, organism-based. Conditions: in vivo. The method, boiled down:
as §1

Series [9] is described as follows: AUC (0 to 24 hrs) in Sprague-Dawley rat at 1 mg/kg, po by LC-MS/MS analysis. It counts as ADME, organism-based. The arrangement: time < 24 hr, dose 1 mg/kg, route oral. Particulars: in vivo. The method, boiled down: as §1
Series [10] can be described thus: Cmax in Sprague-Dawley rat at 1 mg/kg, po by LC-MS/MS analysis. It counts as ADME, organism-based. Details: dose 1 mg/kg, route oral. Conditions: in vivo. The method, boiled down:
as §1

The nature of series [11]: Tmax in Sprague-Dawley rat at 1 mg/kg, po by LC-MS/MS analysis. It counts as ADME, organism-based. Conditions: in vivo. The method, boiled down: as §1

Converted amounts (≈) assume the structure as drawn.

Sequence of CYP3A4 (P08684 whole entry): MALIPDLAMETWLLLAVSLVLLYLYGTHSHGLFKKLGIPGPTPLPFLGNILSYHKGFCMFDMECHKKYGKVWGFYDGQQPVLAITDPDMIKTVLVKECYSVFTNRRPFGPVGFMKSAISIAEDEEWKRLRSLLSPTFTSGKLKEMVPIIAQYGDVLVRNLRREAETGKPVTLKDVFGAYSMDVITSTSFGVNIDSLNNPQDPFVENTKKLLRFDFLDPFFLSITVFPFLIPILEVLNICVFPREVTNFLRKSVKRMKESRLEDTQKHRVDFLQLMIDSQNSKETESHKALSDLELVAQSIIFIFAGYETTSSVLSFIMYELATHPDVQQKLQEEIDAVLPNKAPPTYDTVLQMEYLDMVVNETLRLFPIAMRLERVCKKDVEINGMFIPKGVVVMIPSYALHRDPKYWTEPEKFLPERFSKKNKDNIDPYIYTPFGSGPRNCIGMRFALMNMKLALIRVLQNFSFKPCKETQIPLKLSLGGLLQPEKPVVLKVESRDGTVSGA
T1 sequence (Q04759 whole entry): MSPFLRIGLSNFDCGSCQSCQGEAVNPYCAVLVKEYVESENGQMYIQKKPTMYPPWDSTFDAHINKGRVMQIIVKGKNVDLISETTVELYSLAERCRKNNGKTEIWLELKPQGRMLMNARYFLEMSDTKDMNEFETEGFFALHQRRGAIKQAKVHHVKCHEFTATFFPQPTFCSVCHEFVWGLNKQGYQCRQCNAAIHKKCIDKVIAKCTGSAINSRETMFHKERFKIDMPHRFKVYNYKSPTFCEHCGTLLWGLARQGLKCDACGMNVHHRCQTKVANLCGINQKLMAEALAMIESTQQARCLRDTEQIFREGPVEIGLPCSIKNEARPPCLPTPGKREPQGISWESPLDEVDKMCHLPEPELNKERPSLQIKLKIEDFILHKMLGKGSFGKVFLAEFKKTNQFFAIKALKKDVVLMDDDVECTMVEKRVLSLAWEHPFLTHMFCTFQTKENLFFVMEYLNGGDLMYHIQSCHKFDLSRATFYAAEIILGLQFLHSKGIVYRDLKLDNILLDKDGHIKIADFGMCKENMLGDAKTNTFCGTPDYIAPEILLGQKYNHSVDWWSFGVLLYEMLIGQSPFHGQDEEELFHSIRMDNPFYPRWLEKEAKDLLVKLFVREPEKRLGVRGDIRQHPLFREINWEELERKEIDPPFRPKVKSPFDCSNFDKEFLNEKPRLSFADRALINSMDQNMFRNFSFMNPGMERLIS

With `CC(C)Oc1ncccc1CNc1ncc(C#N)c(NCC23CC4CC(C2)C(NC[C@H]2CC[C@H](O)CC2)C(C4)C3)n1` (stereo not given in full), at CYP3A4, the activity at 20 min, 5 µM came to 87%. The solubility – broadly, the concentration that dissolves in the medium under given conditions – at 20 h, 130 µM in series [1] is above 100 µM. Further, the concentration for half-maximal inhibition (IC50) (usually the concentration that inhibits the measured activity by half) is 0.59 nM in series [2] and 18 nM in series [3].
For `COc1ncccc1CNc1ncc(C#N)c(NCC23CC4CC(C2)C(NC[C@H]2CC[C@H](O)CC2)C(C4)C3)n1` (stereo not given in full), in that order: 94%, above 50 µM, 1.9 nM and 43 nM.
In turn, `COc1nnccc1CNc1ncc(C#N)c(NCC23CC4CC(C2)C(NC[C@H]2CC[C@H](O)CC2)C(C4)C3)n1` (stereo not given in full) registered a solubility at 20 h, 130 µM in series [1] above 100 µM. In addition, the IC50 in [2] was above 100 nM.
Turning to `CC(C)NC1C2CC3CC1CC(CNc1nc(NCc4ccccc4OC(F)(F)F)ncc1C#N)(C3)C2` (stereo not given), the activity at 20 min, 5 µM at CYP3A4 was 29%. The IC50 in [2] was below 1 nM.
Turning to `N#Cc1cnc(NCc2ccccc2Cl)nc1NCC12CC3CC(C1)C(NC[C@H]1CC[C@H](O)CC1)C(C3)C2` (stereo not given in full), the activity at 20 min, 5 µM on CYP3A4 was found to be 77%. Moreover, the concentration in solution in [1] (solubility at 20 h, 130 µM) was 1.1 µM (≈ 0.589 µg/mL). Moreover, the half-inhibitory concentration (IC50) was 1.4 nM in series [2] and 22 nM in series [3].
For the compound `CSc1ccccc1CNc1ncc(C#N)c(NCC23CC4CC(C2)C(NC[C@H]2CC[C@H](O)CC2)C(C4)C3)n1` (stereo not given in full), at CYP3A4, the activity at 20 min, 5 µM was found to be 92%. The compound further displayed a solubility at 20 h, 130 µM in series [1] of 45 µM (≈ 24.6 µg/mL). The half-maximal inhibitory concentration (IC50) in series [2] is 0.94 nM; in [3] it was 16 nM.
Regarding `CCSc1ncccc1CNc1ncc(C#N)c(NCC23CC4CC(C2)C(NC[C@H]2CC[C@H](O)CC2)C(C4)C3)n1` (stereo not given in full), at CYP3A4, the activity at 20 min, 5 µM amounted to 80%. The concentration in solution in series [1] (solubility at 20 h, 130 µM) was 16 µM (≈ 8.99 µg/mL). Further, the IC50 in series [2] was 0.46 nM; in series [3] it was below 3 nM.
Turning to `N#Cc1cnc(NCc2ccccc2OC(F)(F)F)nc1NCC12CC3CC(C1)C(NCCO)C(C3)C2` (stereo not given), the activity at 20 min, 5 µM at CYP3A4 turned out to be 36%. Further, the IC50 in [2] is 0.7 nM.
In the same order, the values of `N#Cc1cnc(NCc2ccccc2OC(F)(F)F)nc1NCC12CC3CC(C1)C(N[C@H]1CC[C@@H](O)CC1)C(C3)C2` (stereo not given in full) are 43% and 0.66 nM.
In the case of `N#Cc1cnc(NCc2ccccc2OC(F)(F)F)nc1NCC12CC3CC(C1)C(N[C@H]1CC[C@H](O)CC1)C(C3)C2` (stereo not given in full), at CYP3A4, the activity at 20 min, 5 µM was 64%. The half-inhibitory concentration (IC50) in series [2] came to 0.38 nM.
For `N#Cc1cnc(NCc2ccccc2OC(F)(F)F)nc1NCC12CC3CC(C1)C(NC1CCOCC1)C(C3)C2` (stereo not given), in that order: 41% and below 1 nM.
Consider `CC(C)Sc1ncccc1CNc1ncc(C#N)c(NCC23CC4CC(C2)C(NC[C@H]2CC[C@H](O)CC2)C(C4)C3)n1` (stereo not given in full), for which, at CYP3A4, the activity at 20 min, 5 µM stood at 66%. The compound also showed a solubility at 20 h, 130 µM in series [1] below 1 µM. In addition, the figures for the IC50 in [2] and in [3] were 0.23 nM and 3 nM, respectively.
With `CSc1ncccc1CNc1ncc(C#N)c(NCC23CC4CC(C2)C(NC[C@H]2CC[C@H](O)CC2)C(C4)C3)n1` (stereo not given in full), the activity at 20 min, 5 µM at CYP3A4 was found to be 98%. Further, in series [4], the Vd was determined as 12.9 L/kg. In addition, in series [5], the half-life is 3.97 h. Also, the solubility at 20 h, 130 µM in series [1] was above 50 µM. The values for the concentration for half-maximal inhibition (IC50) in [2] and in series [3] were 0.44 nM and 10 nM, respectively. Further, the exposure AUC(0-t) – broadly, exposure summed from dosing to a finite time, without extrapolation to infinity – at 24 h in [6] is 0.248 µg·h/mL; in series [9], 0.145 µg·h/mL. For the same compound, the MSD in the series on Rattus norvegicus was 20 days. Moreover, in series [7], the clearance (commonly the rate of elimination divided by the concentration) came to 4 L/h/kg. Besides, the bioavailability (as a rule, the share of a dose that reaches the circulation, judged against a reference dose that is usually intravenous) in series [8] was determined as 58.3%. In series [10], the highest concentration (Cmax) (in general, the highest concentration seen after dosing) is 0.0124 µg/mL. The Tmax (in general, the time from dosing to the highest level) in series [11] was 3.33 h.
For the compound `N#Cc1cnc(NCc2ccccc2OC(F)(F)F)nc1NCC12CC3CC(C1)C(N[C@H]1CC[C@H](N)CC1)C(C3)C2` (stereo not given in full), the activity at 20 min, 5 µM at CYP3A4 worked out at 59%. Also, in series [2], the IC50 turned out to be 0.1 nM.
Regarding `N#Cc1cnc(NCc2ccccc2OC(F)(F)F)nc1NCC12CC3CC(C1)C(NC[C@H]1CC[C@H](O)CC1)C(C3)C2` (stereo not given in full), the activity at 20 min, 5 µM on CYP3A4 amounted to 70%. Moreover, the solubility at 20 h, 130 µM in series [1] is below 1 µM. Further, the values for the IC50 in [2] and in series [3] were 0.42 nM and 11 nM, respectively.
In the case of `CS(=O)(=O)c1ncccc1CNc1ncc(C#N)c(NCC23CC4CC(C2)C(NC[C@H]2CC[C@H](O)CC2)C(C4)C3)n1` (stereo not given in full), in [1], the solubility at 20 h, 130 µM is above 100 µM. In series [3], the IC50 worked out at 140 nM.
In the case of `N#Cc1cnc(NCc2ccccc2OC(F)(F)F)nc1NCC12CC3CC(C1)C(NC1CCCCC1)C(C3)C2` (stereo not given), the activity at 20 min, 5 µM on CYP3A4 came out at 43%. Moreover, the concentration for half-maximal inhibition (IC50) in [2] is 1.9 nM.
As to `C[S+]([O-])c1ncccc1CNc1ncc(C#N)c(NCC23CC4CC(C2)C(NC[C@H]2CC[C@H](O)CC2)C(C4)C3)n1` (stereo not given in full), in series [1], the solubility at 20 h, 130 µM was above 100 µM. Also, the concentration for half-maximal inhibition (IC50) in series [2] is 32 nM; in series [3], 170 nM.
For the compound `N#Cc1cnc(NCc2ccccc2C(F)(F)F)nc1NCC12CC3CC(C1)C(NC[C@H]1CC[C@H](O)CC1)C(C3)C2` (stereo not given in full), the activity at 20 min, 5 µM at CYP3A4 was found to be 63%. For the same compound, the values for the IC50 in series [2] and in series [3] were 0.57 nM and 17 nM, respectively.
